Only some compounds are listed: those with a hit (about 3.1% of all), similar ones and a draw of the others.
HSF1 inh = HSF1 inhibition; NIH3T3-HGL HSE-luciferase, MG132-induced, luminescence 8 h; active compounds read low; activity change, negative = inhibition, % at 7.5 µM (by protocol); 300,000 tested, 0.77% active;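 active means more than half of replicate wells show activity change below -50%, luminescence cut by over half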;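 further: luciferase reports HSF-1 transcriptional activity via heat shock element; 0% = median of DMSO wells and -100% = zero luminescence signal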
HSF1 activator = increases HSF-1 driven luciferase reporter signal; NIH3T3-HGL HSF-1 luciferase reporter, MG132, 8 h; 100% = twice DMSO control signal; activation, % at 9 µM; 300,000 tested, 1.7% active;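 active means mean replicate activation of at least 50% with a set share of replicates each reaching 50%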;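 further: 0% = median of the neutral control wells and 100% = twice that signal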
Hsp70 act = switches on Hsp70 transcription. HeLa Hsp70 promoter luciferase reporter, luminescence; scaled: vehicle 0, proteasome-inhibitor control 100%. activation, % at 10 µM. 200,000 tested, 0.04% active. AID 1203;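 active means activation above the mean across all tested compounds plus 3 SD, cutoff set per campaign, cut at about 5.5% in these data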;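 further: 100% = MG132 at 30 µM as the positive control and 0% = DMSO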
Tb hexokinase = blocks Trypanosoma brucei hexokinase 1 activity | inhibition, % at 10 µM | recombinant TbHK1, G6PDH-coupled NADH A340 | AID 1430 | 220,000 tested, 0.11% active;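 active means inhibition of 50% or more in the single-dose primary screen; inactive means inhibition below 50%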
HKDC1 inh = blocks human hexokinase HKDC1 activity. Q2TB90. 340,000 tested, 0.16% active. recombinant HKDC1, G6PDH/diaphorase resazurin coupled fluorescence. AID 493160. inhibition, % at 20 µM;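 active means inhibition above about 35% when tested at 20 µM, limit read from the data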;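 further: plate controls were DMSO wells with enzyme for no effect and DMSO wells lacking enzyme for full effect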
Target sequence (Q2TB90 whole entry, looked up): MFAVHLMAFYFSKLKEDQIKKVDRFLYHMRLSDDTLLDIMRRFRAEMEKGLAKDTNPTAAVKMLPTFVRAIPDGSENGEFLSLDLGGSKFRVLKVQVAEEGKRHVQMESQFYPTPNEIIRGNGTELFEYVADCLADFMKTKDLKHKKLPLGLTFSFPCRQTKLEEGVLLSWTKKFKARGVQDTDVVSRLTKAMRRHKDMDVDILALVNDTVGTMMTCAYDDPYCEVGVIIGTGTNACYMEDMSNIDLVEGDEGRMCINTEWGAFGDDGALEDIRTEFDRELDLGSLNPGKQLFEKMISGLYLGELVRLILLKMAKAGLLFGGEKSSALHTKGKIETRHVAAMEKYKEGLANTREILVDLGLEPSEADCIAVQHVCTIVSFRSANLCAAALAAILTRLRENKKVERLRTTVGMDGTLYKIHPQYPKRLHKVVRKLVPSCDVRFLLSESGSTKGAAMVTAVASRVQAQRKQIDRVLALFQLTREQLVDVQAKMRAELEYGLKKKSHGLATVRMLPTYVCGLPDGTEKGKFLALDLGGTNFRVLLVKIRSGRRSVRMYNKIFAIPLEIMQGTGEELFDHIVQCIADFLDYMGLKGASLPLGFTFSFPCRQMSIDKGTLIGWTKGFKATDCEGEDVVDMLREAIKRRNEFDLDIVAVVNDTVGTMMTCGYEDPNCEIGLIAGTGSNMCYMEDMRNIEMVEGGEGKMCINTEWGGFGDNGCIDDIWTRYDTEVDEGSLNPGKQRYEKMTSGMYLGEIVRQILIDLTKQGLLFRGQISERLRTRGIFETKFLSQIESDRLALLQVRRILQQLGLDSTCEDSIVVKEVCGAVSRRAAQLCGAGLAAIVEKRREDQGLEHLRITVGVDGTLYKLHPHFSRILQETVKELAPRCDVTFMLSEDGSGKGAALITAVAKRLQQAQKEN
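Assay system – recombinant HKDC1 (HK5) hexokinase enzyme, produced in-house · Input – HKDC1 at 5 µg/mL · Reagent – glucose plus 1 mM ATP as hexokinase substrates · Timing – 90 min reaction incubation at room temperature, dark · Measured by – G6PDH/diaphorase-coupled fluorescence, 1 mM NADP, 100 µM resazurin, 525/613 nm · Benchmarks – DMSO-enzyme wells negative, buffer-substituted wells positive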
HSP90 inh = inhibitors of HSP90 luciferase refolding in rabbit reticulocyte lysate | luciferase refolding luminescence, 3 h | inhibition, % at 5.6 µM | 290,000 tested, 0.91% active;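 active means inhibition above the screen-wide mean plus 3 SD, computed separately per campaign, cut at about 16% in these data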;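 further: 0% = DMSO wells and 100% = 60 µM geldanamycin wells; inhibitors lower the luminescence because luciferase stays unfolded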
Active calls of the source: *; ? = inconclusive; / = no result shown.

SMILES | HSF1 inh | HSF1 activator | Hsp70 act | Tb hexokinase | HKDC1 inh | HSP90 inh
CCCn1nc(C(=O)Nc2cccc(S(=O)(=O)N(C)c3ccccc3)c2)c2ccccc2c1=O | / | / | / | / | 1 | /
O=C(NC1CCSc2ccccc21)c1ccccc1Cl (centres undefined) | 40 | 68* | / | / | -2 | 1
Oc1ccccc1CNc1ccc(OC(F)(F)F)cc1 | -60* | -64 | 0 | -4 | -7 | -5
O=C(NC12CC3CC(CC(C3)C1)C2)C1CCCN1C(=O)Nc1ccccc1 (centres undefined) | -5 | -13 | / | / | 1 | -3
N/C(=N\OC(=O)Nc1ccccc1)c1ncc([N+](=O)[O-])s1 | 40 | 65* | / | -7 | 0 | 1
O=C(Cc1nc2ccccc2[nH]c1=O)c1ccccc1 | 20 | 39 | 0 | 1 | -1 | -2
CC(C)CN=c1cc(-c2ccccc2)oc2ccc(Cl)cc12 | 48 | 60* | 1 | -42 | -2 | -3
O=c1c(Cl)c(NCCCO)cnn1-c1nc2ccccc2[nH]1 | 54 | 63* | 1 | -26 | -4 | 4
Cc1cc(C(=O)CN2C(=O)NC(C)(c3ccccc3)C2=O)c(C)n1CC1CCCO1 (centres undefined) | -1 | -1 | 0 | -3 | -2 | 2
CCC(C)c1ccc(O)c(NC(=S)NC(=O)c2cccnc2)c1 (centres undefined) | 54 | 72* | 0 | -4 | -7 | -4
COC(=O)C1=C(NC(=O)c2cccs2)CCS1 | / | / | 0 | 66* | / | 4
CC1(C)C(=O)N(c2ccccc2Cl)C(=O)c2ccccc21 | -4 | -7 | / | / | -6 | 2
CCC(C)N(C(=O)COC(=O)c1ccc(=O)n(Cc2ccccc2)n1)C1CCS(=O)(=O)C1 (centres undefined) | -3 | 13 | / | / | -5 | /
CC(=O)c1ccc(OCc2cc(C(=O)N3CC4C[C@@H]5CC3C[C@H](C4)C5)no2)cc1 | 12 | 17 | / | / | -8 | -4
CCOC(=O)c1c(S(=O)(=O)NCC(=O)N2CCN(c3ccc(F)cc3)CC2)c(C)n(C)c1C | -6 | 13 | / | / | -4 | -1
COC(=O)[C@@]12CCCCN1[C@H](c1ccc(-c3ccc4c(c3)OCO4)cc1)[C@H]1C(=O)N(C)C(=O)[C@H]12 | / | / | / | / | -1 | /
COC(=O)Nc1ccc(S(=O)(=O)Nc2cccc3ccccc23)cc1 | 33 | 68* | 0 | 2 | -2 | 6
Cc1ccc(N2C(=O)c3ccccc3C2O)nc1 (centres undefined) | -13 | -11 | 0 | -5 | / | 33*
O=C(/C(=C/c1ccc(Cl)cc1)c1nc2ccccc2[nH]1)c1ccccc1 | 123 | 184* | 5 | 2 | 2 | 4
COc1ccc(N=NC2=C(O)CC(C)(C)CC2=O)cc1 | 45 | 58* | 0 | -3 | 0 | -3
COc1ccc(C2(CO)OC(CO)C(O)C2O)cc1 (centres undefined) | / | / | / | / | 3 | /
COc1ccc(-c2nn(-c3ccccc3)cc2/C=N/Nc2ccc(Cl)c(C(=O)O)c2)cc1OC | -4 | 12 | / | 8 | 2 | 17*
Cc1ccc(S(=O)(=O)C(NC(=O)c2ccccc2)=C(Cl)Cl)cc1 | 33 | 29 | 0 | 0 | 7 | 0
O=C(NNc1cccc(Cl)n1)Nc1cccc(C(F)(F)F)c1 | -6 | -7 | 0 | 6 | -2 | -3
CN(C(=O)c1ccco1)c1nnc(-c2ccc(F)cc2)s1 | 16 | 35 | / | / | -5 | -4
SMILES | HSF1 inh | HSF1 activator | Hsp70 act | Tb hexokinase | HKDC1 inh | HSP90 inh
O=C1/C(=C/c2cccc([N+](=O)[O-])c2)CCc2ccccc21 | 4 | 8 | 0 | 0 | 20 | -2
Cn1cc([N+](=O)[O-])c(C(=O)Nc2ccc(-c3nc4ccccc4[nH]3)cc2)n1 | 332 | 408* | 0 | -18 | -4 | 3
CCOC(=O)CCN(C(=O)Nc1ccccc1)C1CCCCC1 | / | / | / | / | -10 | /
Cc1ccc(NC(=O)Cc2ccc(-n3cccc3)cc2)c(C)c1 | -53* | -64 | 0 | 24 | -14 | 1
CC(Sc1nc(-c2ccccc2)cc(C(F)(F)F)n1)C(=O)Nc1sc2c(c1C#N)CCC2 (centres undefined) | 17 | 57* | -1 | -31 | -2 | -1
COc1ccc([C@H]2CC(=O)C=C(c3cc(C=O)ccc3OC)C2)cc1 | / | / | / | / | -1 | /
COC(=O)c1ccc(C)c(NC(=O)c2ccc(Cn3cc([N+](=O)[O-])cn3)o2)c1 | 25 | 60* | 0 | -9 | -7 | -2
CC(O)c1ccc(Oc2cnccn2)cc1 (centres undefined) | 5 | 18 | / | / | -6 | 2
Cc1cc(=O)oc2cc(OCC#N)ccc12 | -56* | -66 | 0 | -15 | -2 | -4
COc1ccc(-c2nn(-c3ccccc3)cc2/C=C(\CC(=O)O)c2nc3ccccc3s2)cc1OC | -70* | -78 | 0 | -6 | 6 | -2
CC(C)[C@H](NC(=O)c1ccco1)C(=O)OCC(=O)c1ccc(Br)s1 | / | / | / | / | -6 | /
Cc1noc(C)c1CSCC(=O)N(C)CC(=O)Nc1ccc(F)c(F)c1F | -1 | -10 | / | / | -4 | /
N#Cc1cccn1-c1nccs1 | -86* | -89 | 0 | -7 | -3 | 2
Cc1ccc(C(=O)Nc2ncc(C)s2)o1 | 11 | 41 | 0 | -27 | -3 | 6
CCC1CCc2sc(C(=O)OCC(=O)N(CCOC)c3c(N)n(Cc4ccccc4)c(=O)[nH]c3=O)cc2C1 (centres undefined) | -4 | 2 | / | / | 0 | /
Cn1cc([N+](=O)[O-])c(C(=O)Nc2ccc(C(=O)N3CCCCC3)cc2)n1 | 33 | ? | 0 | -5 | -6 | 4
CCOC(=O)c1cnc2c(-c3ccccc3)cnn2c1N | 31 | 53* | 0 | -3 | 2 | 0
Cc1ccccc1CSc1nsc(N)n1 | 16 | 61* | 0 | 6 | 4 | -1
CCn1c(CNc2ccc(Cl)cc2)nnc1SCC(=O)OC1CCCCC1 | 19 | 60* | 0 | 3 | 2 | -6
CCc1ccc(-c2nc(CN3CCCC(C(=O)NCCc4ccc(OC)c(OC)c4)C3)c(C)o2)cc1 (centres undefined) | -5 | 3 | 0 | -7 | -5 | 12
C=C(C)Cn1c(=O)c2c(nc3n2CCCN3CCc2ccccc2)n(C)c1=O | 1 | 1 | / | / | -1 | -5
CCOC(=O)CC[C@H](NC(=O)Cn1cnc(C(=O)Nc2ccc(C)c(C)c2)n1)C(=O)OCC | / | / | / | / | 6 | /
Cc1ccccc1NC(=S)C1=C(O)c2sccc2N(C)S1(=O)=O | 25 | 58* | 0 | -33 | 1 | 2
Clc1ccccc1Nc1nnc(-c2ccncc2)s1 | -2 | 31 | 0 | -20 | -5 | 22*
CC(NC(=O)Cn1nc(-c2ccccc2)c2ccccc2c1=O)c1ccccc1 (centres undefined) | 3 | 21 | 1 | 0 | 2 | 6

Source: PubChem BioAssay (several laboratories)
